Laboratory results as given in article PMC6045484 (ACS Omega, 2018).
Values after ≈ are worked out from the molar mass of the structure shown. “Also recorded” adds a separate entry of the source.

Tests used:
P. falciparum (D6) = test: in vitro antimalarial activity, plasmodial LDH; assay type: cell-based, Plasmodium falciparum; details: Plasmodium falciparum, D6, 72 h, read-out: P. falciparum (D6) IC50
P. falciparum (W2) = test: in vitro antimalarial activity, plasmodial LDH; assay type: cell-based, Plasmodium falciparum; details: Plasmodium falciparum, W2, 72 h, read-out: P. falciparum (W2) IC50, CQ-resistant W2 strain, 72 h
Outline: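 P. falciparum-infected erythrocytes (2% parasitemia, 2% hematocrit) in RPMI 1640 with 10% human serum and 60 μg/mL amikacin. Exposed to test compound dilutions for 72 h at 37 °C under 90% N2/5% O2/5% CO2. LDH measured with Malstat reagent (30 min, room temperature), then NBT/PES for 1 h in the dark, stopped with 5% acetic acid, read at 650 nm. IC50 from dose-response curves.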

[1] = test system: SK-MEL, KB, BT-549, SK-OV-3, VERO and LLC-PK1 cells; test: cytotoxicity, neutral red uptake assay; assay type: cell-based, mammalian; details: highest test concentration 4760 ng/mL
Outline: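 Cells seeded at 25 000/well and allowed 24 h to reach confluence. Test compound was then added and incubated 48 h. Viable cells were counted by a modified neutral red uptake method. The panel was four human cancer lines and two noncancerous mammalian kidney lines. Doxorubicin served as positive control and DMSO as negative control.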

[2] = test system: P. berghei (sensitive strain); test: blood-schizontocidal activity against P. berghei infection in mice; assay type: in vivo, Plasmodium berghei; details: Swiss mice
Outline: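 Swiss mice of either sex (about 15–20 g, same age), six per group, inoculated intraperitoneally on day 0 with 1 × 10^7 infected erythrocytes from a donor mouse. Oral test compound at 100, 50, 25 or 10 mg/kg, CQ diphosphate (10 mg/kg/day × 4) or vehicle started 4 h later, on D0 to D+3. Giemsa tail-blood smears on D+4 and D+7. Curative: parasites eliminated, no relapse, all mice surviving to D+60.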

C. albicans ATCC90028 = test: in vitro antifungal activity; assay type: cell-based, Candida albicans; details: Candida albicans; for IC50: ATCC90028, read-out: C. albicans IC50; for MFC: ATCC90028, read-out: C. albicans MFC; for MIC: ATCC90028, read-out: C. albicans MIC
Outline: (§1)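 Modified NCCLS broth method in Sabouraud dextrose. Inoculum set by OD630 to 1.5 × 10^3 CFU/mL. Test compound serially diluted in 20% DMSO/saline, duplicate wells, up to 20 μg/mL. Incubated 70–74 h at 35 °C; 530 nm read before and after. IC50 is 50% growth inhibition; MIC is no detectable growth. MFC from clear wells subcultured on agar. Amphotericin B control.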

C. neoformans ATCC90113 = test: in vitro antifungal activity; assay type: cell-based, Cryptococcus neoformans; details: Cryptococcus neoformans; for IC50: ATCC90113, read-out: C. neoformans IC50; for MFC: ATCC90113, read-out: C. neoformans MFC; for MIC: ATCC90113, read-out: C. neoformans MIC
Outline: as §1

A. fumigatus ATCC 90906 = test: in vitro antifungal activity; assay type: cell-based, Aspergillus fumigatus; details: Aspergillus fumigatus; for IC50: ATCC90906, read-out: A. fumigatus IC50; for MFC: ATCC90906, read-out: A. fumigatus MFC; for MIC: ATCC90906, read-out: A. fumigatus MIC
Outline: as §1

SA (ATCC29213) = test: in vitro antibacterial activity; assay type: cell-based; details: Staphylococcus aureus; for IC50: ATCC29213, read-out: IC50 (concentration that affords 50% growth inhibition), SA; for MBC: ATCC29213, read-out: MBC (minimum bactericidal concentration), SA; for MIC: ATCC29213, read-out: MIC, SA
Outline: (§2)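 Test compound serially diluted in 20% DMSO/saline and plated in duplicate, up to 20 μg/mL. Inoculum in cation-adjusted Mueller–Hinton broth, pH 7.3, set by OD630 to 5 × 10^5 CFU/mL. Incubated 16–20 h at 35 °C; 530 nm read before and after. IC50 is 50% growth inhibition; MIC is no detectable growth. MBC from clear wells subcultured on agar. Ciprofloxacin control.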

MRSA (ATCC33591) = test: in vitro antibacterial activity; assay type: cell-based, methicillin-resistant Staphylococcus aureus; details: Staphylococcus aureus, ATCC33591|MRSA, read-out: MIC, MRSA
Outline: as §2

[3] = test system: M. intracellulare (ATCC23068); test: in vitro antibacterial activity, modified alamarBlue procedure; assay type: cell-based, Mycobacterium intracellulare; details: Mycobacterium intracellulare; for IC50: ATCC23068, read-out: IC50 (concentration that affords 50% growth inhibition), M. intracellulare; for MBC: ATCC23068, read-out: MBC (minimum bactericidal concentration), M. intracellulare; for MIC: ATCC23068, read-out: MIC, M. intracellulare
Outline: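 Modified alamarBlue microplate method. Test compound serially diluted in 20% DMSO/saline, duplicate wells, up to 20 μg/mL. Inoculum 2.0 × 10^6 CFU/mL in Middlebrook 7H9 with OADC, pH 7.3, containing 5% alamarBlue. Incubated 70–74 h at 37 °C, 10% CO2; fluorescence 544ex/590em read before and after. MIC: no blue-to-pink change. MBC by subculturing blue wells on agar. Ciprofloxacin control.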

[4] = test system: L. donovani promastigotes; test: in vitro antileishmanial activity, alamarBlue assay; assay type: cell-based, Leishmania donovani; details: Leishmania donovani, 48 h

Compound: CCCCCCOc1c(OC)cc(NC(C)CCCNC(=O)C(N)CCCCN)c2nc(C(C)(C)C)ccc12 (centres unmarked) [compound 99, 2,6-Diamino-N-(4-(2-tert-butyl-5-(hexyloxy)-6-methoxyquinolin-8-ylamino)-pentyl)hexanamide]
- IC50 (P. falciparum (D6)): 0.09 µg/mL (≈ 0.166 µM)
- IC50 (P. falciparum (W2)): 0.036 µg/mL (≈ 0.0662 µM)
- cytotoxicity CTX [1]: NC (NC, not cytotoxic up to 4760 ng/mL (4.76 μg/mL))
- P. berghei blood-schizontocidal activity (mice cured/treated) ([2]; 25 mg/kg/day × 4, oral): inactive (0/6)
- P. berghei blood-schizontocidal activity (mice cured/treated) ([2]; 50 mg/kg/day × 4, oral): suppressive activity; also recorded: active (3/6)
- P. berghei blood-schizontocidal activity (mice cured/treated) ([2]; 100 mg/kg/day × 4, oral): 100% cure and curative (6/6)
- IC50 (C. albicans ATCC90028): > 20 µg/mL
- MFC (C. albicans ATCC90028): > 20 µg/mL
- MIC (C. albicans ATCC90028): > 20 µg/mL
- IC50 (C. neoformans ATCC90113): 18.6 µg/mL (≈ 34.3 µM)
- MFC (C. neoformans ATCC90113): > 20 µg/mL
- MIC (C. neoformans ATCC90113): > 20 µg/mL
- IC50 (A. fumigatus ATCC 90906): > 20 µg/mL
- MFC (A. fumigatus ATCC 90906): > 20 µg/mL
- MIC (A. fumigatus ATCC 90906): > 20 µg/mL
- IC50 (SA (ATCC29213)): > 20 µg/mL
- MBC (SA (ATCC29213)): > 20 µg/mL
- MIC (SA (ATCC29213)): > 20 µg/mL
- MIC (MRSA (ATCC33591)): > 20 µg/mL
- IC50 [3]: > 20 µg/mL
- MBC [3]: > 20 µg/mL
- MIC [3]: > 20 µg/mL

Compound: CCCCCCCOc1c(OC)cc(NC(C)CCCNC(=O)C(N)CCCNC(=N)N)c2nc(C(C)(C)C)ccc12 (centres unmarked) [compound 111, 2-Amino-N-(4-(2-tert-butyl-5-(heptyloxy)-6-methoxyquinolin-8-ylamino)pentyl)-5-guanidinopentanamide]
- IC50 (P. falciparum (D6)): 0.39 µg/mL (≈ 0.666 µM)
- IC50 (P. falciparum (W2)): 0.24 µg/mL (≈ 0.41 µM)
- cytotoxicity CTX [1]: NC (NC, not cytotoxic up to 4760 ng/mL (4.76 μg/mL))
- P. berghei blood-schizontocidal activity (mice cured/treated) ([2]; 25 mg/kg/day × 4, oral): inactive (0/6)
- P. berghei blood-schizontocidal activity (mice cured/treated) ([2]; 50 mg/kg/day × 4, oral): 100% cure and curative (6/6)
- P. berghei blood-schizontocidal activity (mice cured/treated) ([2]; 100 mg/kg/day × 4, oral): 100% cure and curative (6/6)
- IC50 (C. albicans ATCC90028): > 20 µg/mL
- MFC (C. albicans ATCC90028): > 20 µg/mL
- MIC (C. albicans ATCC90028): > 20 µg/mL
- IC50 (C. neoformans ATCC90113): 13.2 µg/mL (≈ 22.6 µM)
- MFC (C. neoformans ATCC90113): > 20 µg/mL
- MIC (C. neoformans ATCC90113): > 20 µg/mL
- IC50 (A. fumigatus ATCC 90906): > 20 µg/mL
- MFC (A. fumigatus ATCC 90906): > 20 µg/mL
- MIC (A. fumigatus ATCC 90906): > 20 µg/mL
- IC50 (SA (ATCC29213)): > 20 µg/mL
- MBC (SA (ATCC29213)): > 20 µg/mL
- MIC (SA (ATCC29213)): > 20 µg/mL
- MIC (MRSA (ATCC33591)): > 20 µg/mL
- IC50 [3]: > 20 µg/mL
- MBC [3]: > 20 µg/mL
- MIC [3]: > 20 µg/mL

Compound: CCCCCCCCOc1c(OC)cc(NC(C)CCCNC(=O)C(N)Cc2ccccc2)c2nc(C(C)(C)C)ccc12 (centres unmarked) [compound 121, 2-Amino-N-(4-(2-tert-butyl-6-methoxy-5-(octyloxy)quinolin-8-ylamino)pentyl)-3-phenylpropanamide]
- IC50 (P. falciparum (D6)): > 4.76 µg/mL
- IC50 (P. falciparum (W2)): > 4.76 µg/mL
- cytotoxicity CTX [1]: NC (NC, not cytotoxic up to 4760 ng/mL (4.76 μg/mL))
- P. berghei blood-schizontocidal activity (mice cured/treated) ([2]; 25 mg/kg/day × 4, oral): inactive (0/6)
- P. berghei blood-schizontocidal activity (mice cured/treated) ([2]; 50 mg/kg/day × 4, oral): suppressive activity; also recorded: active (3/6)
- P. berghei blood-schizontocidal activity (mice cured/treated) ([2]; 100 mg/kg/day × 4, oral): 100% cure and curative (6/6)
- IC50 ([4]; read-out: L. donovani IC50, promastigotes, 48 h): 11.8 µg/mL (≈ 20 µM)
- IC90 ([4]; read-out: L. donovani IC90, promastigotes, 48 h): 28.7 µg/mL (≈ 48.5 µM)
- IC50 (C. albicans ATCC90028): > 20 µg/mL
- MFC (C. albicans ATCC90028): > 20 µg/mL
- MIC (C. albicans ATCC90028): > 20 µg/mL
- IC50 (C. neoformans ATCC90113): 17.3 µg/mL (≈ 29.3 µM)
- MFC (C. neoformans ATCC90113): > 20 µg/mL
- MIC (C. neoformans ATCC90113): > 20 µg/mL
- IC50 (A. fumigatus ATCC 90906): > 20 µg/mL
- MFC (A. fumigatus ATCC 90906): > 20 µg/mL
- MIC (A. fumigatus ATCC 90906): > 20 µg/mL
- IC50 (SA (ATCC29213)): 7.79 µg/mL (≈ 13.2 µM)
- MBC (SA (ATCC29213)): > 20 µg/mL
- MIC (SA (ATCC29213)): > 20 µg/mL
- MIC (MRSA (ATCC33591)): > 20 µg/mL
- IC50 [3]: > 20 µg/mL
- MBC [3]: > 20 µg/mL
- MIC [3]: > 20 µg/mL
